# How the values were obtained:
# Type in all cases: functional
# Rattus norvegicus [1] = assay: Compound was tested in vivo for dopamine agonist activity in the rat rotation assay after intravenous administration at the 4.60 (umol/kg) dose
# Rattus norvegicus [2] = assay: Compound was tested in vivo for dopamine agonist activity in the rat rotation assay after intravenous administration at dose 0.46 (umol/kg)
# Rattus norvegicus [3] = assay: Compound was tested in vivo for dopamine agonist activity in the rat rotation assay after intravenous administration at the dose 1.38 (umol/kg)
# Felis catus = assay: Compound was tested in vivo for dopamine agonist activity in the cat cardioaccelerator nerve assay; conditions: read-out: ID50 (the source's name)
# In short: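 Cats anesthetized with pentobarbital sodium 30 mg/kg injected into the thoracic cavity. Compounds given intravenously at doses spaced 0.33 log intervals apart, with N = 3 per dose. Inhibition of cardioaccelerator nerve response measured.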
# Rattus norvegicus [4] = assay: Compound was tested in vivo for dopamine agonist activity in the rat rotation assay after intravenous administration at dose 3.5 (umol/kg)
Compound,Inhibition (Rattus norvegicus [1]) [%],Inhibition (Rattus norvegicus [2]) [%],Inhibition (Rattus norvegicus [3]) [%],ED50 (Felis catus) [µmol/kg],Inhibition (Rattus norvegicus [4]) [%]
CN1CCCC2(OCCO2)C1Cc1ccccc1 (stereo not drawn),36,22,18,> 4,–
CN1CCCC2(OCCO2)C1Cc1cccc2[nH]ccc12 (stereo not drawn),–,–,–,0.095,–
CN1CCCC2(OCCO2)C1Cc1c[nH]c2ccccc12 (stereo not drawn),–,–,–,> 4,32
CN1CCc2cccc3c2[C@H]1Cc1ccc(O)c(O)c1-3 [APOMORPHINE],–,–,–,0.0348,–
